Results on 14 molecules are retold here after ChEMBL document CHEMBL1134517, “Amphiphilic anionic analogues of galactosylceramide: synthesis, anti-HIV-1 activity, and gp120 binding” (J Med Chem, 2001).

Common to all, as to conditions: Homo sapiens
The subject of assay [1] is MT4. Nature of the assay: Cytotoxicity was evaluated in vitro on MT-4 cells. It counts as functional. The gist of the method: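 Uninfected MT4 cells incubated 5 days at 37 °C with various concentrations of galactolipid in DPBS. Proliferation and viability read by colorimetric MTT assay.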
Assay [2] has as its system MT4. Nature of the assay: Anti-HIV-1 activity evaluated in vitro on MT-4 cells. It is filed as functional, cell-based. The gist of the method:
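MT4 cells (RPMI, 10% fetal calf serum) infected with HIV-1 IIIB at a dose killing 90% of cells by day 5. Compounds in DPBS added after viral adsorption. Protection from the viral cytopathic effect read by MTT viability assay. IC50 derived from curves of protection percentage against drug concentration.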

The test system of assay [3] is CEM-SS. Nature of the assay: Cytotoxicity was evaluated in vitro on CEM-SS cells. It is filed as functional.
Assay [4] has as its system CEM-SS. Nature of the assay: Anti-HIV-1 activity evaluated in vitro on CEM-SS cells. It counts as functional, cell-based. In outline:
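CEM-SS cells (RPMI, 10% fetal calf serum) infected with HIV-1 LAI grown in CEM-SS cells. Galactolipids in DPBS (or as phospholipid/cholesterol liposomes) added after viral adsorption. After 5 days, reverse transcriptase activity in supernatant measured, and inhibition calculated against untreated infected cells. IC50 taken from median-effect plot of dose-effect data. Triplicate per concentration, experiment repeated twice.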

Consider `CCCCCCCCCCCCCC(=O)NC(CO[C@@H]1O[C@H](CO)[C@H](O)[C@H](O)[C@H]1O)C(=O)NCCO` (stereo not given in full), for which the CC50 in the assay on MT4 [1] and in the assay with CEM-SS [3] was above 100 µM each time. For the same molecule, the IC50 in the assay on MT4 [2] and in the assay on CEM-SS [4] was above 100 µM in each case.

On to `O=C(O)CCCCCCCCCCC(=O)N(CCCCCCCC(F)(F)C(F)(F)C(F)(F)C(F)(F)C(F)(F)C(F)(F)C(F)(F)C(F)(F)F)CCO[C@@H]1O[C@H](CO)[C@H](O)[C@H](O)[C@H]1O`, for which the CC50 in the assay on MT4 [1] and with CEM-SS [3] was above 18 µM in each case. Besides, the IC50 in the assay on MT4 [2] and in the assay with CEM-SS [4] was above 18 µM in each case.

`CCCCCCCCCCCCCCNC(=O)C(CO[C@@H]1O[C@H](CO)[C@H](O)[C@H](O)[C@H]1O)NP(=O)(O)OC` (stereo not given in full): the CC50 in the assay with MT4 [1] and in the assay with CEM-SS [3] was above 100 µM in each case. For the same molecule, the IC50 in the assay with MT4 [2] and with CEM-SS [4] was above 100 µM throughout.

`CCCCCCCCCCCCCCNC(=O)C(CO[C@@H]1O[C@H](CO)[C@H](O)[C@H](O)[C@H]1O)NC(=O)CCC(=O)NCCS(=O)(=O)O` (stereo not given in full): the CC50 in the assay with MT4 [1] and in the assay with CEM-SS [3] was above 100 µM in each case. For the same molecule, the values for the IC50 with MT4 [2] and in the assay with CEM-SS [4] were above 100 µM and 50 µM, respectively.

In the assay on CEM-SS [4], `CCCCCCCCCCCCCCNC(=O)C(N)CO[C@@H]1O[C@H](CO)[C@H](O)[C@H](O)[C@H]1O` (stereo not given in full) returned an IC50 of 60 µM.

Turning to `CCCCCCCCCCCCCC(=O)NC(CO[C@@H]1O[C@H](CO)[C@H](O)[C@H](O)[C@H]1O)C(=O)NCCOS(=O)(=O)O` (stereo not given in full), the CC50 in the assay with MT4 [1] and with CEM-SS [3] was above 100 µM in each case. For the same molecule, the IC50 with MT4 [2] worked out at 20 µM; in the assay on CEM-SS [4], 10 µM.

Turning to `O=C(O)CCCCCCCCCCCNC(=O)C(CO[C@@H]1O[C@H](CO)[C@H](O)[C@H](O)[C@H]1O)NC(=O)CCC(=O)O` (stereo not given in full), the CC50 with MT4 [1] and with CEM-SS [3] was above 100 µM each time. Besides, the IC50 with MT4 [2] and with CEM-SS [4] was above 100 µM each time.

Regarding `CCCCCCCCCCCCCCNC(=O)C(CO[C@@H]1O[C@H](CO)[C@H](O)[C@H](O)[C@H]1O)NC(=O)CCC(=O)O` (stereo not given in full), the CC50 in the assay on MT4 [1] and in the assay on CEM-SS [3] was above 100 µM each time. In addition, the IC50 with MT4 [2] and with CEM-SS [4] was above 100 µM in each case.

Turning to `CCCCCCCCCCCCCCNC(=O)C(CO[C@@H]1O[C@H](CO)[C@H](O)[C@H](O)[C@H]1O)NC(=O)CCCCCCCCCCC(=O)O` (stereo not given in full), the half-maximal cytotoxic concentration (CC50) with MT4 [1] and with CEM-SS [3] was above 100 µM in each case. In addition, the IC50 with MT4 [2] and with CEM-SS [4] was above 100 µM each time.

For the molecule `CCCCCCCCCCCCCC(=O)NC(CO[C@@H]1O[C@H](CO)[C@H](O)[C@H](O)[C@H]1O)C(=O)O` (stereo not given in full), the CC50 in the assay with MT4 [1] and in the assay with CEM-SS [3] was above 100 µM throughout. Also, the IC50 in the assay with MT4 [2] was above 100 µM; with CEM-SS [4], 20 µM.

For the molecule `NC(CO[C@@H]1O[C@H](CO)[C@H](O)[C@H](O)[C@H]1O)C(=O)NCCCCCCCCCCCC(=O)O` (stereo not given in full), the CC50 in the assay with MT4 [1] and with CEM-SS [3] was above 100 µM in each case. Further, the IC50 in the assay with MT4 [2] and with CEM-SS [4] was above 100 µM throughout.

Consider `NC(CO[C@@H]1O[C@H](CO)[C@H](O)[C@H](O)[C@H]1O)C(=O)NCCCCCCCCCCCC(F)(F)C(F)(F)C(F)(F)C(F)(F)C(F)(F)C(F)(F)F` (stereo not given in full), for which half-maximal inhibition in the assay with CEM-SS [4] (IC50) required 40 µM. That is a double-digit micromolar value.

Consider `CCCCCCCCCCCCCC(=O)NCC(NC(=O)CCCCCCCCCCCCC)C(=O)NCCN(CCNC(=O)C(O)C(O)C(O[C@@H]1O[C@H](CO)[C@H](O)[C@H](O)C1O)C(O)CO)CCNC(=O)C(O)C(O)C(O[C@@H]1O[C@H](CO)[C@H](O)[C@H](O)[C@H]1O)C(O)CO` (stereo not given in full), for which the half-maximal cytotoxic concentration (CC50) in the assay on MT4 [1] turned out to be 38 µM; in the assay with CEM-SS [3], 44 µM. In addition, the IC50 came to 33 µM in the assay with MT4 [2] and 32 µM in the assay with CEM-SS [4].

Regarding `CCCCCCCCCCCCCC(=O)NCC(NC(=O)CCCCCCCCCCCCC)C(=O)NCCNC(=O)C(O)C(O)C(O[C@@H]1O[C@H](CO)[C@H](O)[C@H](O)[C@H]1O)C(O)CO` (stereo not given in full), the CC50 in the assay on MT4 [1] and with CEM-SS [3] was above 100 µM throughout. Besides, the IC50 in the assay with MT4 [2] and in the assay on CEM-SS [4] was above 100 µM in each case.
